Calls of active or inactive are those of the source. The rule behind the calls is not given here.
Legend:
Type in all cases: functional
Escherichia coli = experiment: Antimicrobial activity against Escherichia coli after 18 to 20 hrs at 37degC by disc diffusion method
How it was run: (§1)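 Agar diffusion disc assay: bacterial inoculum of 1 × 10⁸ bacteria/mL spread on Mueller Hinton agar. 6 mm filter paper discs loaded with sample dissolved in DMSO. Chloramphenicol at 10 mcg/disc served as control. Plates incubated 18–20 h at 37 °C. Read-out was the zone of inhibition in mm.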

Bacillus subtilis = experiment: Antimicrobial activity against Bacillus subtilis after 18 to 20 hrs at 37degC by disc diffusion method; how it was run: as §1
Candida albicans = experiment: Antimicrobial activity against Candida albicans after 18 to 20 hrs at 37degC by disc diffusion method
How it was run: (§2)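 Fungal inoculum of 1 × 10⁶/mL spread on potato dextrose agar. 6 mm filter paper discs received sample dissolved in DMSO. Nystatin at 100 U/disc was the antifungal control. Plates incubated 18–20 h at 37 °C, then the zone of inhibition was measured in mm.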

Aspergillus niger = experiment: Antimicrobial activity against Aspergillus niger after 18 to 20 hrs at 37degC by disc diffusion method; how it was run: as §2
Pseudomonas aeruginosa = experiment: Antimicrobial activity against Pseudomonas aeruginosa after 18 to 20 hrs at 37degC by disc diffusion method; how it was run: as §1
Staphylococcus aureus = experiment: Antimicrobial activity against Staphylococcus aureus after 18 to 20 hrs at 37degC by disc diffusion method; how it was run: as §1

| Compound | diameter of the inhibition zone (DIZ) (Escherichia coli) | diameter of the inhibition zone (DIZ) (Bacillus subtilis) | diameter of the inhibition zone (DIZ) (Candida albicans) | diameter of the inhibition zone (DIZ) (Aspergillus niger) | diameter of the inhibition zone (DIZ) (Pseudomonas aeruginosa) | diameter of the inhibition zone (DIZ) (Staphylococcus aureus) | inhibition zone (IZ) (Aspergillus niger) |
| --- | --- | --- | --- | --- | --- | --- | --- |
| COc1c(F)c(F)cc2c(=O)c(C(=O)NNC(=S)Nc3cccc(C)c3)cn(C3CC3)c12 | inactive | inactive | inactive | inactive | inactive | inactive |  |
| COc1c(F)c(F)cc2c(=O)c(-c3nnc(Nc4ccccc4)s3)cn(C3CC3)c12 | 24 mm | 27 mm | 16.3 mm | 26.1 mm | 22 mm | 17 mm |  |
| COc1c(F)c(F)cc2c(=O)c(-c3nnc(Nc4cccc(C)c4)s3)cn(C3CC3)c12 | 23.8 mm | inactive | inactive | inactive | 27.1 mm | inactive |  |
| COc1c(F)c(F)cc2c(=O)c(-c3nnc(Nc4ccc(Cl)cc4)o3)cn(C3CC3)c12 | inactive | 24.6 mm | 22.5 mm |  | 26.1 mm | 21.06 mm |  |
| COc1ccc(NC(=S)NNC(=O)c2cn(C3CC3)c3c(OC)c(F)c(F)cc3c2=O)cc1 | 16.6 mm | 15.3 mm | inactive | inactive | 22.8 mm | 14.3 mm |  |
| COc1ccc(Nc2nnc(-c3cn(C4CC4)c4c(OC)c(F)c(F)cc4c3=O)o2)cc1 | inactive | 26.7 mm | 25.3 mm | 28.1 mm |  | 28 mm |  |
| COc1c(F)c(F)cc2c(=O)c(-c3n[nH]c(=S)n3-c3cccc(C)c3)cn(C3CC3)c12 | inactive | inactive | inactive | 21.8 mm | inactive | 19.8 mm |  |
| COc1ccc(-n2c(-c3cn(C4CC4)c4c(OC)c(F)c(F)cc4c3=O)n[nH]c2=S)cc1 | inactive | inactive | inactive | 21.6 mm | inactive | 23.4 mm |  |
| COc1c(F)c(F)cc2c(=O)c(-c3n[nH]c(=S)n3-c3ccccc3C)cn(C3CC3)c12 | inactive | inactive | inactive | 20.8 mm | inactive | 21.2 mm |  |
| COc1c(F)c(F)cc2c(=O)c(-c3nnc(Nc4ccc(Cl)cc4)s3)cn(C3CC3)c12 | inactive | 28 mm | 22 mm | inactive | inactive | 21 mm |  |
| O=C(N[C@H](CO)[C@H](O)c1ccc([N+](=O)[O-])cc1)C(Cl)Cl [CHLORAMPHENICOL] | 29.14 mm | 30.11 mm |  |  | 24.68 mm | 32.8 mm |  |
| COc1c(F)c(F)cc2c(=O)c(-c3nnc(Nc4ccccc4C)o3)cn(C3CC3)c12 | inactive | inactive | inactive | inactive | inactive | inactive |  |
| COc1c(F)c(F)cc2c(=O)c(C(=O)NNC(=S)Nc3ccccc3C)cn(C3CC3)c12 | 18.5 mm | 20.1 mm |  | 18 mm | 20.1 mm | 17.2 mm |  |
| COc1c(F)c(F)cc2c(=O)c(C(=O)NNC(=S)Nc3ccccc3)cn(C3CC3)c12 | 24.1 mm | 24.1 mm | 14.2 mm | inactive | 24.2 mm | 23.9 mm |  |
| COc1c(F)c(F)cc2c(=O)c(-c3nnc(Nc4ccccc4C)s3)cn(C3CC3)c12 | inactive | inactive | inactive | inactive | inactive | inactive |  |
| COc1c(F)c(F)cc2c(=O)c(-c3nnc(Nc4ccccc4)o3)cn(C3CC3)c12 | inactive | 25.4 mm |  | 14.7 mm |  | 18.8 mm |  |
| COc1c(F)c(F)cc2c(=O)c(C(=O)NNC(=S)Nc3ccc(Cl)cc3)cn(C3CC3)c12 | 15 mm | 15.1 mm | inactive | inactive | 22.6 mm | 15.9 mm |  |
| COc1c(F)c(F)cc2c(=O)c(-c3nnc(Nc4cccc(C)c4)o3)cn(C3CC3)c12 | inactive | 21 mm | inactive | inactive | inactive | inactive |  |
| NYSTATIN |  |  |  |  |  |  | 21.1 mm |
| COc1c(F)c(F)cc2c(=O)c(-c3n[nH]c(=S)n3-c3ccccc3)cn(C3CC3)c12 | inactive | inactive | inactive | 19.9 mm | inactive | 21 mm |  |
| COc1c(F)c(F)cc2c(=O)c(-c3n[nH]c(=S)n3-c3ccc(Cl)cc3)cn(C3CC3)c12 | inactive | inactive | inactive | 21.5 mm | inactive | 22.2 mm |  |
| COc1ccc(Nc2nnc(-c3cn(C4CC4)c4c(OC)c(F)c(F)cc4c3=O)s2)cc1 | inactive | inactive | inactive | inactive | inactive | inactive |  |

Reference: ChEMBL document CHEMBL1287793, “Green synthesis and biological evaluation of some novel azoles as antimicrobial agents” (2010)
